For test [1], the target named is Delta-type opioid receptor (Homo sapiens) (UniProt P41143). Briefly: Antagonist activity at human delta opioid receptor expressed in CHO cells assessed as inhibition of DPDPE-stimulated [35S]GTPgammaS binding. The format is functional, cell-based. Summed up:
(§1)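 Agonist concentration-response curves (eight concentrations, duplicate) were run with or without a single test-compound concentration. Ke = [L]/(DR−1), where [L] is the test-compound concentration and DR is the ratio of agonist EC50 with versus without compound. At least two test-compound concentrations were used, chosen to shift agonist EC50 rightward at least four-fold while keeping a clear upper asymptote.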
On the technique in general: GTPγS is a poorly hydrolysed GTP analogue; its binding reports G protein activation.

The species entered for test [2] is Homo sapiens. Briefly: Selectivity ratio of Ke for human delta opioid receptor to Ke for human kappa opioid receptor.
Test [3] has as its target Delta-type opioid receptor (Homo sapiens) (UniProt P41143). Kind of test: Intrinsic activity at human delta opioid receptor expressed in CHO cells at 10 uM by [35S]GTPgammaS binding assay. The format is functional, cell-based.
For test [4], the species on record is Homo sapiens. Kind of test: Selectivity ratio of Ke for human mu opioid receptor to Ke for human kappa opioid receptor.
For test [5], the target named is Kappa-type opioid receptor (Homo sapiens) (UniProt P41145). Briefly: Intrinsic activity at human kappa opioid receptor expressed in CHO cells at 10 uM by [35S]GTPgammaS binding assay. In kind it is functional, cell-based.
Chain of Kappa-type opioid receptor (Homo sapiens) (P41145 whole entry): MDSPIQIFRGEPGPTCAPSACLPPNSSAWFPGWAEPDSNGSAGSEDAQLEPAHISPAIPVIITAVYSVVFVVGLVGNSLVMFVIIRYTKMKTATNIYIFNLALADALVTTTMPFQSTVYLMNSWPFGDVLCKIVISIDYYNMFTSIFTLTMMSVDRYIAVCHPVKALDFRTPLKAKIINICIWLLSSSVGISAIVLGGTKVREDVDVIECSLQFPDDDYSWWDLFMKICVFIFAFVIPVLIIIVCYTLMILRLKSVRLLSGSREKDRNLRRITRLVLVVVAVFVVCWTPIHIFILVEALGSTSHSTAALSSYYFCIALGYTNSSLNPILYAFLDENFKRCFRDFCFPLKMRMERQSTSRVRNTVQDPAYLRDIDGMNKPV
Test [6] shares this target. Briefly: Antagonist activity at human kappa opioid receptor expressed in CHO cells assessed as inhibition of U69,593-stimulated [35S]GTPgammaS binding. In kind it is functional, cell-based. An outline of the steps: as §1
For test [7], the target named is Mu-type opioid receptor (Homo sapiens) (UniProt P35372). As to conditions: CHO.
Chain of Mu-type opioid receptor (Homo sapiens) (P35372 whole entry): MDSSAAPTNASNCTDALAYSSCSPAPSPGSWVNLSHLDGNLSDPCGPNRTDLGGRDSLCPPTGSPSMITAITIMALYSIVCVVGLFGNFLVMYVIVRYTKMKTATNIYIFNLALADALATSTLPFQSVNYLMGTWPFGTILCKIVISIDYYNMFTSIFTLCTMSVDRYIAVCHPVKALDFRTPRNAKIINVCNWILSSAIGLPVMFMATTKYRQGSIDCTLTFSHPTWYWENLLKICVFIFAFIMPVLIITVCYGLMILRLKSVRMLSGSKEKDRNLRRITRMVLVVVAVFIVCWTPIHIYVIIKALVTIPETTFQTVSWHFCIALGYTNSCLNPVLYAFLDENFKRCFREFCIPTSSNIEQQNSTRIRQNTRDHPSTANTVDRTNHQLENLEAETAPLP

The structures appear in SMILES notation. Activity calls are given as the source filed them. No cut-off for these calls is given here.

Chain of Delta-type opioid receptor (Homo sapiens) (P41143 whole entry): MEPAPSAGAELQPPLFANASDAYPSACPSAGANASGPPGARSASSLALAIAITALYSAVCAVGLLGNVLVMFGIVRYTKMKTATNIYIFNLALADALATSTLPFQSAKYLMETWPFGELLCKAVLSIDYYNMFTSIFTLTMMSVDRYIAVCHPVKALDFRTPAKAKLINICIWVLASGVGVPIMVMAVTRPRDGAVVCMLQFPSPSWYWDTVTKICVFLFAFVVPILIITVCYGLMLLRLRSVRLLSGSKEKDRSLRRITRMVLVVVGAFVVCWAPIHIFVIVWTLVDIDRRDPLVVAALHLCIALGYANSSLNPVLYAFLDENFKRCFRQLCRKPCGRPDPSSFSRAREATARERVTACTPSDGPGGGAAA

Take `Cc1cccc(Oc2ccc(C(=O)N[C@H](CN3CCN(c4cccc(O)c4)[C@@H](C)C3)C(C)C)cc2C)c1`: the Ke in test [1] amounted to 21 nM; in test [6], 0.16 nM; in test [7] it was 14.4 nM. Also, the Ratio Ke in the test filed under Homo sapiens [2] turned out to be 131; in the test listed under Homo sapiens [4], 89. The outcome in test [3] and in test [5] was inactive.
Consider `Cc1cccc(Oc2ccc(C(=O)N[C@H](CN3CCN(c4cccc(O)c4)[C@@H](C)C3)C(C)C)cc2O)c1`, for which the Ke in test [1] was 81 nM; in test [6], 0.57 nM; in test [7] it was 13.7 nM. Further, the figures for the Ratio Ke in the test filed under Homo sapiens [2] and in the test filed under Homo sapiens [4] were 142 and 24, respectively. In addition, the outcome in test [3] and in test [5] was inactive.
`Cc1cccc(Oc2ccc(C(=O)N[C@H](CN3CCN(c4cccc(O)c4)[C@@H](C)C3)C(C)C)c(C)c2)c1`: the Ratio Ke amounted to 22 in the test listed under Homo sapiens [2] and 28 in the test filed under Homo sapiens [4]. Also, the outcome in test [3] and in test [5] was inactive. Moreover, in test [6], the Ke was 0.65 nM.
In the case of `CC(C)[C@@H](CN1CCN(c2cccc(O)c2)[C@@H](C)C1)NC(=O)c1ccc(Oc2ccccc2O)c(Cl)c1`, the Ratio Ke worked out at 42 in the test listed under Homo sapiens [2] and 7 in the test filed under Homo sapiens [4]. In addition, the outcome in test [3] and in test [5] was inactive. For the same molecule, the Ke in test [6] amounted to 5 nM.
As to `COc1ccc(Oc2ccc(C(=O)N[C@H](CN3CCN(c4cccc(O)c4)[C@@H](C)C3)C(C)C)cc2)cc1`, the Ke in test [1] is 1380 nM; in test [6], 0.6 nM; in test [7], 17 nM. The Ratio Ke in the test listed under Homo sapiens [2] turned out to be 2300; in the test filed under Homo sapiens [4], 28. The result in test [3] and in test [5] was inactive.
As to `CC(C)[C@@H](CN1CCN(c2cccc(O)c2)[C@@H](C)C1)NC(=O)c1ccc(Oc2ccccc2F)cc1`, the Ke came out at 96 nM in test [1], 0.76 nM in test [6] and 21.1 nM in test [7]. For the same molecule, the figures for the Ratio Ke in the test filed under Homo sapiens [2] and in the test listed under Homo sapiens [4] were 126 and 28, respectively. For the same molecule, the outcome in test [3] and in test [5] was inactive.
For `CC(C)[C@@H](CN1CCN(c2cccc(O)c2)[C@@H](C)C1)NC(=O)c1ccc(Oc2ccccc2O)cc1`, the Ke in test [1] stood at 960 nM; in test [6], 1.06 nM; in test [7], 125 nM. Further, the Ratio Ke was 906 in the test listed under Homo sapiens [2] and 146 in the test listed under Homo sapiens [4]. For the same molecule, the outcome in test [3] and in test [5] was inactive.
For `COc1ccccc1Oc1ccc(C(=O)N[C@H](CN2CCN(c3cccc(O)c3)[C@@H](C)C2)C(C)C)cc1`, the Ke stood at 869 nM in test [1], 5.6 nM in test [6] and 127 nM in test [7]. Besides, the Ratio Ke was found to be 155 in the test listed under Homo sapiens [2] and 23 in the test filed under Homo sapiens [4]. For the same molecule, the result in test [3] and in test [5] was inactive.
In the case of `Cc1cccc(Oc2ccc(C(=O)N[C@H](CN3CCN(c4cccc(O)c4)[C@@H](C)C3)C(C)C)cc2Cl)c1`, the Ke in test [1] turned out to be 1100 nM; in test [6] it was 0.29 nM; in test [7], 43 nM. The Ratio Ke in the test filed under Homo sapiens [2] is 3790; in the test listed under Homo sapiens [4] it was 148. For the same molecule, the result in test [3] and in test [5] was inactive.
For `CC(C)[C@@H](CN1CCN(c2cccc(O)c2)[C@@H](C)C1)NC(=O)c1ccc(Oc2ccccc2)nc1`, the Ke in test [1] came to 1790 nM; in test [6], 1.6 nM; in test [7], 60 nM. Moreover, the Ratio Ke was 1120 in the test filed under Homo sapiens [2] and 38 in the test filed under Homo sapiens [4]. In addition, the outcome in test [3] and in test [5] was inactive.
With `CC(C)[C@@H](CN1CCN(c2cccc(O)c2)[C@@H](C)C1)NC(=O)c1ccc(Oc2cccc(C(F)(F)F)c2)cc1`, the Ke in test [1] stood at 54 nM; in test [6], 1.2 nM; in test [7], 21 nM. Besides, the Ratio Ke was found to be 45 in the test listed under Homo sapiens [2] and 18 in the test listed under Homo sapiens [4]. Moreover, the outcome in test [3] and in test [5] was inactive.
With `COc1cc(C(=O)N[C@H](CN2CCN(c3cccc(O)c3)[C@@H](C)C2)C(C)C)ccc1Oc1cc(C)ccc1O`, the Ratio Ke in the test filed under Homo sapiens [2] was determined as 19; in the test filed under Homo sapiens [4], 1.6. In addition, the result in test [3] and in test [5] was inactive. The Ke in test [6] is 6.2 nM.
For `COc1ccc(C(=O)N[C@H](CN2CCN(c3cccc(O)c3)[C@@H](C)C2)C(C)C)cc1OC`, the outcome in test [3] was inactive. Moreover, the Ratio Ke in the test filed under Homo sapiens [4] was found to be 4. Further, in test [6], the Ke came to 81.7 nM.
On to `Cc1cc(C(=O)N[C@H](CN2CCN(c3cccc(O)c3)[C@@H](C)C2)C(C)C)ccc1Oc1ccccc1`, for which the Ke worked out at 435 nM in test [1], 0.63 nM in test [6] and 15 nM in test [7]. Further, the Ratio Ke in the test listed under Homo sapiens [2] amounted to 691; in the test filed under Homo sapiens [4] it was 24. Also, the result in test [3] and in test [5] was inactive.
With `CC(C)[C@@H](CN1CCN(c2cccc(O)c2)[C@H](C)C1)NC(=O)[C@H]1Cc2ccc(O)cc2CN1`, the Ke in test [1] stood at 1550 nM; in test [7], 49.4 nM. Further, the result in test [3] and in test [5] was inactive.
`Cc1ccc(O)c(Oc2ccc(C(=O)N[C@H](CN3CCN(c4cccc(O)c4)[C@@H](C)C3)C(C)C)cc2Cl)c1`: the Ke was 15 nM in test [1], 3 nM in test [6] and 8.2 nM in test [7]. Further, the Ratio Ke came out at 5 in the test listed under Homo sapiens [2] and 3 in the test filed under Homo sapiens [4]. The result in test [3] and in test [5] was inactive.
`CC(C)[C@@H](CN1CCN(c2cccc(O)c2)[C@@H](C)C1)NC(=O)c1ccc(Oc2cccc(O)c2)cc1`: the Ke is 625 nM in test [1], 1.85 nM in test [6] and 69 nM in test [7]. For the same molecule, the Ratio Ke turned out to be 338 in the test filed under Homo sapiens [2] and 37 in the test filed under Homo sapiens [4]. Moreover, the result in test [3] and in test [5] was inactive.
Take `CC(C)[C@@H](CN1CCN(c2cccc(O)c2)[C@@H](C)C1)NC(=O)c1ccc(Oc2cccc(Br)c2)cc1`: the results for the Ke in test [1], in test [6] and in test [7] were 42 nM, 0.48 nM and 17 nM, respectively. The values for the Ratio Ke in the test filed under Homo sapiens [2] and in the test filed under Homo sapiens [4] were 88 and 35, respectively. The result in test [3] and in test [5] was inactive.
Take `COc1cc(C(=O)N[C@H](CN2CCN(c3cccc(O)c3)[C@@H](C)C2)C(C)C)ccc1Oc1ccccc1O`: the Ratio Ke came out at 7 in the test filed under Homo sapiens [2] and 5 in the test filed under Homo sapiens [4]. Moreover, the result in test [3] and in test [5] was inactive. Besides, the Ke in test [6] was determined as 16.3 nM; in test [7], 74 nM.
Regarding `Cc1cccc(Oc2ccc(C(=O)N[C@H](CN3CCN(c4cccc(O)c4)[C@@H](C)C3)C(C)C)cc2)c1O`, the Ke in test [1] was found to be 93 nM; in test [6] it was 0.34 nM; in test [7], 23.8 nM. For the same molecule, the Ratio Ke in the test listed under Homo sapiens [2] came out at 272; in the test listed under Homo sapiens [4], 70. The result in test [3] and in test [5] was inactive.
As for `COc1cccc(Oc2ccc(C(=O)N[C@H](CN3CCN(c4cccc(O)c4)[C@@H](C)C3)C(C)C)cc2)c1`, the results for the Ke in test [1], in test [6] and in test [7] were 1500 nM, 0.63 nM and 33 nM, respectively. In addition, the results for the Ratio Ke in the test filed under Homo sapiens [2] and in the test listed under Homo sapiens [4] were 2380 and 52, respectively. The outcome in test [3] and in test [5] was inactive.
In the case of `CC(C)[C@@H](CN1CCN(c2cccc(O)c2)[C@@H](C)C1)NC(=O)c1ccc(Oc2cccc(Cl)c2)cc1`, the Ke was determined as 8.3 nM in test [1], 0.42 nM in test [6] and 18 nM in test [7]. In addition, the Ratio Ke worked out at 20 in the test filed under Homo sapiens [2] and 43 in the test listed under Homo sapiens [4]. For the same molecule, the result in test [3] and in test [5] was inactive.
Turning to `CC(C)[C@@H](CN1CCN(c2cccc(O)c2)[C@@H](C)C1)NC(=O)c1ccc(Oc2cccc(F)c2)cc1`, the Ke in test [1] came out at 173 nM; in test [6] it was 1.48 nM; in test [7], 30 nM. The Ratio Ke in the test listed under Homo sapiens [2] stood at 117; in the test filed under Homo sapiens [4], 20. Besides, the outcome in test [3] and in test [5] was inactive.
Turning to `CC(C)[C@@H](CN1CCN(c2cccc(O)c2)[C@@H](C)C1)NC(=O)[C@H]1Cc2ccc(O)cc2CN1`, the Ke in test [1] amounted to 1310 nM; in test [7], 74.2 nM. For the same molecule, the result in test [3] and in test [5] was inactive.
As for `Cc1ccc(O)c(Oc2ccc(C(=O)N[C@H](CN3CCN(c4cccc(O)c4)[C@@H](C)C3)C(C)C)cc2)c1`, the outcome in test [3] and in test [5] was inactive.
On to `Cc1cccc(Oc2ccc(C(=O)N[C@H](CN3CCN(c4cccc(O)c4)[C@@H](C)C3)C(C)C)c(O)c2)c1`, for which the values for the Ratio Ke in the test filed under Homo sapiens [2] and in the test filed under Homo sapiens [4] were 463 and 63, respectively. Further, the outcome in test [3] and in test [5] was inactive. Besides, the Ke in test [6] was found to be 1.9 nM.

The record behind these values is ChEMBL document CHEMBL2380235, “Discovery of N-{4-[(3-hydroxyphenyl)-3-methylpiperazin-1-yl]methyl-2-methylpropyl}-4-phenoxybenzamide analogues as selective kappa opioid receptor antagonists” (J Med Chem, 2013).
